Only some compounds are listed: those with a hit (about 6.4% of all), similar ones and a draw of the others.
CHOP inh = inhibitors of CHOP induction in ER stress response; CHO-K1 CHOP-promoter luciferase, tunicamycin-induced, 15-18 h; inhibition, % at 10 µM; 220,000 tested, 3.8% active; AID 2732;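 active means compounds that reduced the stress-induced luciferase reporter signal by more than about 70% of percent inhibition, limit read from the data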
EBV gp42 inh = inhibitors of Epstein-Barr virus glycoprotein 42. Q1HVG2. Fluorescence polarization binding assay, mP read-out. inhibition, % (tested at 21.74 µM). 220,000 tested, 0.42% active. AID 1085; in the data active means inhibition above about 50%
Target sequence (Q1HVG2 whole entry, looked up): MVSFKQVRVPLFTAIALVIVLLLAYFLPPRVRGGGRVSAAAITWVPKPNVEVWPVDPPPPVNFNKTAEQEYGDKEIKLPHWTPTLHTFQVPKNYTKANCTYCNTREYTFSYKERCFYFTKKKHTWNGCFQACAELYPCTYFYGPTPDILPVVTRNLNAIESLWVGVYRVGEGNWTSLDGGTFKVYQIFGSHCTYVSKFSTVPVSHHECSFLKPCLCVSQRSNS
GRIN3A LBD mod = modulators (binders) of human NR3A ligand-binding domain. Tm shift relative to glycine control, % at 25 µM. 340,000 tested, 2.5% active. NR3A LBD differential scanning fluorimetry, Tm shift; 0% = protein alone, 100% = glycine-bound protein. AID 1259313;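 active means melting temperature shift of at least 10% of the positive control shift, at one fixed dose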
TbMetRS inhib = blocks T. brucei methionyl-tRNA synthetase activity. purified T. brucei MetRS, ATP depletion, Kinase-Glo luminescence. inhibition, % at 11.9 µM. 360,000 tested, 0.4% active. AID 624268;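 active means inhibition above a per-plate cutoff of the control wells' mean inhibition plus 3 SD, cut at about 5.5% in these data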
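Test system – parasite MetRS enzyme · Reagent – substrates ATP, L-methionine and bulk Escherichia coli tRNA · Doses – 11.9 µM compound single dose, 0.9% DMSO · Times – 15 min enzyme-compound preincubation, 2 h reaction, 10 min detection, 25 °C · Signal – Kinase-Glo luminescence, ATP depletion format · Controls – DMSO-only wells as low control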
MPTP inh = permeability transition pore inhibition; isolated mouse mitochondria, Ca2+ swelling absorbance, 30 min; 360,000 tested, 1.4% active; inhibition, % at 10 µM;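 active means inhibition of 50% or more, scaled per plate between neutral and stimulator controls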
WT yeast gro inh = growth inhibition of WT yeast, mitochondrial fusion screen; 190,000 tested, 2.1% active; inhibition, % at 10 µM; AID 1362; mitochondrial fusion phenotypic screen, WT strain; in the data active means inhibition above about 58%; tested in S. cerevisiae
Each line names hits and unclear results; the compound was inactive in the other large screens.

CC(=O)Cn1c(N2CCC(Cc3ccccc3)CC2)nc2c1c(=O)[nH]c(=O)n2C	none
S=c1[nH]nc(C2CCCCC2)n1/N=C/c1ccc(Br)s1	CHOP inh 95
Cc1cccc(NC(=O)c2ccc(NS(=O)(=O)c3c(C)noc3C)cc2)c1	GRIN3A LBD mod 29
CC1C(=O)C(C)C(c2cc(Cl)ccc2O)NC1c1cc(Cl)ccc1O (configuration not stated)	GRIN3A LBD mod 27 (no result: CHOP inh, EBV gp42 inh, WT yeast gro inh)
COc1ccc(OC)c(N=c2oc3c(OC)cccc3cc2C(=O)NCc2ccco2)c1	none (no result: CHOP inh, EBV gp42 inh, WT yeast gro inh)
CCOC(=O)/C=C/[C@H]1CCc2cccc(Cl)c2O1	GRIN3A LBD mod 15 (no result: CHOP inh, EBV gp42 inh, WT yeast gro inh)
CCCCSc1nc(NCc2ccco2)c2c3c(sc2n1)COC(C)(C)C3	none
C/C(=N/OC(=O)c1c(-c2c(Cl)cccc2Cl)noc1C)c1cnccn1	EBV gp42 inh 55.1
CSC1CCCCC1(O)CSc1nc2c(cc1C#N)CCCC2 (configuration not stated)	CHOP inh 85
C=CCn1c(SCC(=O)c2[nH]c(C)c(C(=O)OCC)c2C)nc2scc(-c3ccc(OC)cc3)c2c1=O	none
O=C(O)C1C2C=CC3(CN(c4cccc(C(F)(F)F)c4)C(=O)C13)O2 (configuration not stated)	GRIN3A LBD mod 11.2
O=C(CSC1=NCCS1)Nc1nc2ccccc2s1	none
O=C(N/N=C/c1ccc(Br)cc1)c1ccc(Br)o1	GRIN3A LBD mod 19
CN(C)CCN(C(=O)c1ccc(C(=O)c2ccccc2)cc1)c1nc2cc3c(cc2s1)OCO3	GRIN3A LBD mod 11 (no result: CHOP inh, EBV gp42 inh, WT yeast gro inh)
CSc1ncc(Cl)c(C(=O)Nc2ccc(S(=O)(=O)Nc3nccc(C)n3)cc2)n1	GRIN3A LBD mod 13 (no result: CHOP inh, EBV gp42 inh, WT yeast gro inh)
CC(=O)Nc1ccc2nc(NS(=O)(=O)c3ccc(C)cc3)sc2c1	none
CC(C)(C)OC(=O)NCc1ccc(NC(=O)c2nc[nH]c2C(=O)NCCN(CCNC(=O)c2[nH]cnc2C(=O)Nc2ccc(CNC(=O)OC(C)(C)C)cc2)CCNC(=O)c2[nH]cnc2C(=O)Nc2ccc(CNC(=O)OC(C)(C)C)cc2)cc1	GRIN3A LBD mod 11 (no result: CHOP inh, EBV gp42 inh, WT yeast gro inh)
O=C(CN1C(=O)NC(c2ccccc2)(c2ccccc2)C1=O)c1c[nH]c2ccccc12	none (no result: GRIN3A LBD mod, TbMetRS inhib, MPTP inh)
O=C(Nc1cccc(Cl)c1)c1ccc(NC2=NC3CS(=O)(=O)CC3S2)cc1 (configuration not stated)	none (no result: CHOP inh, EBV gp42 inh, WT yeast gro inh)
COc1ccc2nc(-n3c(O)c(C4=c5ccccc5=NC4=O)[nH]c3=S)sc2c1	CHOP inh 102.7, EBV gp42 inh 115.1, GRIN3A LBD mod 16.7
COCCC(=O)N1CCC(Oc2ccc(C(=O)N(C)Cc3cc(C)no3)cc2)CC1	none (no result: CHOP inh, EBV gp42 inh, WT yeast gro inh)
COC(=O)[C@H](CCSC)NC(=O)Nc1cccc(Br)c1	GRIN3A LBD mod 16.9 (no result: WT yeast gro inh)
CCOC(=O)CCCCNC(=O)Nc1ccccc1	none
Cc1ccc(NC(=O)c2nc[nH]c2C(=O)NCCCNC(=O)c2[nH]cnc2C(=O)Nc2ccc(C)cc2)cc1	none (no result: CHOP inh, EBV gp42 inh, WT yeast gro inh)
CCCCn1c(O)c(N=Nc2ccccc2O)c2ccccc21	none (no result: CHOP inh, EBV gp42 inh, WT yeast gro inh)
O=C(Nc1ccn(Cc2ccccc2F)n1)c1ccc(COc2ccccc2Cl)cc1	CHOP inh 74
Cc1ccc(CC(=O)Nc2ccc(F)c([N+](=O)[O-])c2)cc1	none
Cc1ccc(NC(=O)Cn2nnc(C(=O)Nc3ccc(F)c(Cl)c3)c2N)cc1	GRIN3A LBD mod 32 (no result: CHOP inh, EBV gp42 inh, WT yeast gro inh)
COc1ccc(CCN2CN(S(=O)(=O)c3ccc(OC)cc3)c3nc4ccccc4nc32)cc1	none
Cc1cc(C)cc(NC(=O)Cn2nnc(C(=O)NCc3ccc4c(c3)OCO4)c2N)c1	none (no result: CHOP inh, EBV gp42 inh, WT yeast gro inh)
S=C(NC1CC1)N1CCc2ccccc2C1	none
COc1ccccc1NC(=S)NCCSc1ccc(C)cc1	WT yeast gro inh 71
FC(F)(F)COc1nc(OCC(F)(F)F)nc(N2CCN(c3ccccc3)CC2)n1	GRIN3A LBD mod 12
CC(C)c1nc(SCC(=O)c2ccc(F)cc2)c2ccccc2n1	CHOP inh 84
Cc1ccccc1Nc1c(-c2ccccn2)nc2ccccn12	WT yeast gro inh 64.2
CCC(c1nnnn1CCc1ccccc1)N(Cc1ccco1)Cc1cc2c(C)ccc(C)c2[nH]c1=O (configuration not stated)	CHOP inh 90.2
CC1/C(=C\c2ccc(Cl)cc2)C(=O)C2CC1C2(C)C (configuration not stated)	CHOP inh 76
CSc1ncccc1C(=O)OC(C)C(=O)Nc1ccc2c(c1)OCCO2 (configuration not stated)	none (no result: CHOP inh, EBV gp42 inh, GRIN3A LBD mod, WT yeast gro inh)
CC(=O)c1nnn(-c2nc(N)nc(N(c3ccccc3)c3ccccc3)n2)c1C	none
COc1c2c(c(CCC(=O)O)c3c1C=CC(C)(C)O3)OC(C)(C)C=C2	none (no result: CHOP inh, EBV gp42 inh, WT yeast gro inh)
CC1(C)CC1C(=O)Nc1ccc([N+](=O)[O-])cc1Br (configuration not stated)	GRIN3A LBD mod 12
O=C(/C=C/c1ccc(Cl)cc1Cl)N1CCc2ccccc21	none
COc1cccc2sc(Nc3nc4ccc(NC(C)=O)cc4s3)nc12	GRIN3A LBD mod 30.6
CCOC(=O)c1sc(NC(=O)CSc2ccccn2)c(C#N)c1C	CHOP inh 79
O=C(O)/C=C/C(=O)NCCCc1ccccc1	none
COc1ccccc1Nc1cc(C(=O)NCc2cccnc2)c2ccccc2n1	none (no result: WT yeast gro inh)
COc1ccc(C(=O)C2CCCN(C(=O)c3cccc(N(C)C)c3)C2)cc1OC (configuration not stated)	none (no result: CHOP inh, EBV gp42 inh, WT yeast gro inh)
Cc1ccc(C2=CC(=O)C[C@H](c3ccc(Cl)cc3)C2)cc1	none (no result: CHOP inh, EBV gp42 inh, WT yeast gro inh)
O=C1/C(=C/c2ccc(F)cc2)SC(=S)N1CC(=O)N1CCCCC1c1cccnc1 (configuration not stated)	none (no result: CHOP inh, EBV gp42 inh, WT yeast gro inh)
O=[N+]([O-])c1cc(S(=O)(=O)Nc2ccc(Cl)cc2)ccc1N/N=C/c1ccncc1	GRIN3A LBD mod 12
COc1ccc(C(C)(C)C)cc1NC(=O)c1ccoc1C	WT yeast gro inh 65
Cn1c(=O)n(C)c2cc(NC(=O)C(F)(F)F)ccc21	none
Cc1ccc(NC(=O)Cn2nnc(C(=O)NCc3ccccc3)c2N)cc1C	GRIN3A LBD mod 26
Cn1cc(Cl)c(C(=O)Nc2cccc(Cl)c2Cl)n1	CHOP inh 75.2
Cc1ccc(N2CC(=O)N(NC(=O)Nc3ccc(Cl)c(Cl)c3)CC2=O)cc1	GRIN3A LBD mod 13 (no result: WT yeast gro inh)
O=C(/C=C/c1ccc(Cl)c(Cl)c1)N1CCOCC1	none (no result: CHOP inh, EBV gp42 inh, WT yeast gro inh)
O=C(COc1ccccc1)Nc1nc2cc3c(cc2s1)OCO3	GRIN3A LBD mod 13.6 (no result: CHOP inh, EBV gp42 inh, WT yeast gro inh)
CC1CCCCC1NC(=O)c1ccc(-n2cncn2)cc1 (configuration not stated)	none (no result: CHOP inh, EBV gp42 inh, WT yeast gro inh)
O=C(CSc1ccncc1)Nc1ccc2ccccc2c1	none
O=C(NN1C(=O)/C(=C/c2cccnc2)SC1=S)C(c1ccccc1)c1ccccc1	none
O=C(COC(=O)CCSc1ccccc1Cl)Nc1ccc(F)cc1F	CHOP inh 72
CC(C)(C)N1CC(c2nc3ccccc3n2CCOc2ccccc2)CC1=O (configuration not stated)	EBV gp42 inh 67
Cc1cccc(Nc2nnc(SCC(=O)Nc3cccc(S(=O)(=O)N4CCCCC4)c3)s2)c1	GRIN3A LBD mod 15
O=[N+]([O-])c1cccc(/C=N/n2c(C3CCCCC3)n[nH]c2=S)c1	CHOP inh 82
COc1ccc2cc3c(N)nn(C(=O)Cc4c[nH]c5ccccc45)c3nc2c1	CHOP inh 79 (no result: WT yeast gro inh)
O=C(CCc1ccccc1)NNC(=S)NCc1ccc(Cl)cc1	none (no result: CHOP inh, EBV gp42 inh, WT yeast gro inh)

Compound activity (PubChem)
